Measured values as given in ChEMBL document CHEMBL1255444, “In vitro antibacterial activities of JNJ-Q2, a new broad-spectrum fluoroquinolone” (Antimicrob Agents Chemother, 2010).
≈ marks a conversion by molar mass, not a printed value. Calls of active or inactive are those of the source. The calls are words filed in the database; no cut-off is given here.

Columns and labels:
[1] = system: Staphylococcus aureus; assay: Antibacterial activity against methicillin-resistant Staphylococcus aureus isolate OC8525 harboring wild type quinolone resistance-determining region assessed as >= 4 fold increase in bactericidal activity by broth microdilution method in presence of 20 ug/ml reserpine; assay type: functional, organism-based
[2] = system: Staphylococcus aureus; assay: Antibacterial activity against methicillin-resistant Staphylococcus aureus isolate OC11696 assessed as >= 4 fold increase in bactericidal activity by broth microdilution method in presence of 20 ug/ml reserpine; assay type: functional, organism-based
[3] = system: Staphylococcus aureus; assay: Antibacterial activity against methicillin-resistant Staphylococcus aureus isolate OC12501 assessed as >= 4 fold increase in bactericidal activity by broth microdilution method in presence of 20 ug/ml reserpine; assay type: functional, organism-based
[4] = system: Staphylococcus aureus; assay: Antibacterial activity against methicillin-resistant Staphylococcus aureus isolate OC8530 harboring gyrA S84L and parC I143V mutant gene assessed as >= 4 fold increase in bactericidal activity by broth microdilution method in presence of 20 ug/ml reserpine; assay type: functional, organism-based
[5] = system: Staphylococcus aureus; assay: Antibacterial activity against methicillin-resistant Staphylococcus aureus isolate OC4222 harboring gyrA S84L and parC S80F mutant gene assessed as >= 4 fold increase in bactericidal activity by broth microdilution method in presence of 20 ug/ml reserpine; assay type: functional, organism-based
[6] = system: Staphylococcus aureus; assay: Antibacterial activity against methicillin-resistant Staphylococcus aureus isolate OC17042 harboring gyrA S84L/G106D, parC S80F and parE D732N mutant gene assessed as >= 4 fold increase in bactericidal activity by broth microdilution method in presence of 20 ug/ml reserpine; assay type: functional, organism-based
[7] = system: Staphylococcus aureus; assay: Antibacterial activity against methicillin-resistant Staphylococcus aureus isolate OC11521 harboring gyrA S84L/S85P, parC E84G mutant gene assessed as >= 4 fold increase in bactericidal activity by broth microdilution method in presence of 20 ug/ml reserpine; assay type: functional, organism-based
[8] = system: Streptococcus pneumoniae; assay: Antibacterial activity against Streptococcus pneumoniae ATCC 49619 by broth microdilution method; assay type: functional
Method in brief: (§1)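 MICs by CLSI M07-A7 broth microdilution in cation-adjusted Mueller-Hinton medium. For S. pneumoniae the medium was supplemented with 5% lysed horse blood. CLSI quality control strains were run alongside as appropriate.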

[9] = system: Streptococcus pneumoniae; assay: Antibacterial activity against ciprofloxacin-resistant Streptococcus pneumoniae by broth microdilution method; assay type: functional
Method in brief: (§2)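 CLSI M07-A7 broth microdilution MIC. Medium was cation-adjusted Mueller-Hinton broth. For S. pneumoniae it was Mueller-Hinton supplemented with 5% lysed horse blood. CLSI quality-control strains were included as appropriate.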

[10] = system: Staphylococcus epidermidis; assay: Antibacterial activity against methicillin-susceptible Staphylococcus epidermidis by broth microdilution method; assay type: functional
[11] = system: Staphylococcus epidermidis; assay: Antibacterial activity against methicillin-resistant Staphylococcus epidermidis by broth microdilution method; assay type: functional
[12] = system: Staphylococcus epidermidis; assay: Antibacterial activity against methicillin-, ciprofloxacin-resistant Staphylococcus epidermidis by broth microdilution method; assay type: functional
[13] = system: Escherichia coli; assay: Antibacterial activity against ciprofloxacin-resistant Escherichia coli by broth microdilution method; assay type: functional; method in brief: as §2
[14] = system: Enterobacter cloacae; assay: Antibacterial activity against Enterobacter cloacae by broth microdilution method; assay type: functional
[15] = system: Klebsiella aerogenes; assay: Antibacterial activity against Enterobacter aerogenes by broth microdilution method; assay type: functional; method in brief: as §1
[16] = system: Klebsiella pneumoniae; assay: Antibacterial activity against Klebsiella pneumoniae by broth microdilution method; assay type: functional; method in brief: as §1
[17] = system: Providencia stuartii; assay: Antibacterial activity against Providencia stuartii by broth microdilution method; assay type: functional; method in brief: as §1
[18] = system: Pseudomonas aeruginosa; assay: Antibacterial activity against Pseudomonas aeruginosa ATCC 27853 by broth microdilution method; assay type: functional; method in brief: as §1

For `CC[n+]1c(-c2ccccc2)c2cc(N)ccc2c2ccc(N)cc21`, the Activity [1] was “Active”, the Activity [2] was “Active” and the Activity [3] was “Active”. The Activity [4] was “Active”, the Activity [5] was “Active” and the Activity [6] was “Active”. The Activity [7] was “Active”.
`CC1(C)S[C@@H]2[C@H](NC(=O)Cc3ccccc3)C(=O)N2[C@H]1C(=O)O` [PENICILLIN G] was tested, and the MIC50 [8] was 0.06 µg/mL (≈ 0.179 µM) and the MIC90 [8] was 2 µg/mL (≈ 5.98 µM).
With `C[C@H]1COc2c(N3CCN(C)CC3)c(F)cc3c(=O)c(C(=O)O)cn1c23.C[C@H]1COc2c(N3CCN(C)CC3)c(F)cc3c(=O)c(C(=O)O)cn1c23.O` [LEVOFLOXACIN] the MIC50 [9] was 16 µg/mL, the MIC90 [9] was 64 µg/mL and the MIC [10] was 0.12 µg/mL. The MIC50 [10] was 0.12 µg/mL, the MIC90 [10] was 0.25 µg/mL and the MIC50 [11] was 8 µg/mL. For the same compound, the MIC90 [11] was 16 µg/mL, the MIC50 [12] was 16 µg/mL and the MIC90 [12] was 16 µg/mL. For the same compound, the MIC50 [13] was 16 µg/mL, the MIC90 [13] was 64 µg/mL and the MIC50 [14] was 0.06 µg/mL. For the same compound, the MIC90 [14] was 0.12 µg/mL, the MIC50 [15] was 0.06 µg/mL and the MIC90 [15] was 0.06 µg/mL. It also gave an MIC50 [16] of 0.06 µg/mL, an MIC90 [16] of 0.12 µg/mL and an MIC50 [17] of 16 µg/mL. For the same compound, the MIC90 [17] was 64 µg/mL, the MIC [18] was 0.5 µg/mL and the MIC50 [18] was 0.5 µg/mL. It also gave an MIC90 [18] of 2 µg/mL.
Compound `CC[C@H]1OC(=O)[C@H](C)[C@@H](O[C@H]2C[C@@](C)(OC)[C@@H](O)[C@H](C)O2)[C@H](C)[C@@H](O[C@@H]2O[C@H](C)C[C@H](N(C)C)[C@H]2O)[C@](C)(O)C[C@@H](C)C(=O)[C@H](C)[C@@H](O)[C@]1(C)O` [ERYTHROMYCIN] has an MIC50 [8] of 0.06 µg/mL (≈ 0.0818 µM) and an MIC90 [8] of 16 µg/mL (≈ 21.8 µM).
